Rows were chosen to be rich in hits. Some 0.93% of all compounds tested hit in one or more screens of this group.
JNK3 inh = blocks human JNK3 kinase activity; P53779; purified JNK3 kinase activity, HTS; hit rate 0.61% among 60,000; inhibition, % at 8 µM; in the data active = inhibition above about 17%;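 note: 0% = DMSO and 100% = reference inhibitor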
Target sequence (P53779 whole entry, looked up): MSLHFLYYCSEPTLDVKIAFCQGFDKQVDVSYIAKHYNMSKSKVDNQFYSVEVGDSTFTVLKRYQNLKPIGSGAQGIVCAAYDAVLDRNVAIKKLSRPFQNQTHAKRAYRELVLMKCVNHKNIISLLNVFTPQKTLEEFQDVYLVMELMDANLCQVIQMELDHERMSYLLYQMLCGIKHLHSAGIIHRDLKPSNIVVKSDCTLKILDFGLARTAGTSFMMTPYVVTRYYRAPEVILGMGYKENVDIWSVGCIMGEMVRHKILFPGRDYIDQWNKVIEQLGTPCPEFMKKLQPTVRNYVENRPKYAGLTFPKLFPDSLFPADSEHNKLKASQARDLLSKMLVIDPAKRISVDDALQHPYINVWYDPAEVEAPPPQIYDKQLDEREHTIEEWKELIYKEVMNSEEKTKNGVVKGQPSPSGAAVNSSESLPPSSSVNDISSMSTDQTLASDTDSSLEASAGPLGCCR
MMP13 inh = MMP13 (human) collagenase inhibition. P45452. MMP-13 fTHP FRET cleavage, Mca fluorescence. inhibition, % at 4 µM. hit rate 0.07% among 65,000. AID 570;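 active = inhibition above the mean of compound-free control plate wells plus 3 SD, cut at about 14% in these data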;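 note: 0% = DMSO wells and 100% = wells with reference MMP-13 inhibitor after basal subtraction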
HePTP inhibitor = inhibitors of human HePTP phosphatase; recombinant HePTP phosphatase activity, OD absorbance; inhibition, % at 20 µM; hit rate 0.64% among 110,000; AID 521; in the data active = inhibition above about 50%; inconclusive = no clear call, values can overlap the other calls;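 note: plate controls were vehicle for no effect and reference inhibitor for full effect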
HEK293 NFkB inh = lowers PMA/ionomycin-induced NF-kB signal in HEK293 cells | HEK-293 NF-kB luciferase reporter, luminescence | hit rate 0.21% among 62,000 | inhibition, % at 3 µM | AID 465;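 active = inhibition above the mean of all tested compounds plus 3 SD, cut at about 40% in these data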;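 note: 0% = stimulated DMSO wells and 100% = 10 µM reference inhibitor 5653914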
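Timing: 1 h pretreatment, 16 h stimulation, 37 °C; system: HEK-293 cells with stable firefly luciferase reporter driven by four HIV NF-kB elements; doses: 3 µM once, 0.30% DMSO; measured by: luciferase luminescence; control set: DMSO and 10 µM reference inhibitor; repeats: single test; reagent: PMA plus ionomycin mix as NF-kB-activating stimulus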
Active calls of the source: *; ? = inconclusive; . = not tested or not shown; ! = not confirmed by another sample.

SMILES | JNK3 inh | MMP13 inh | HePTP inhibitor | HEK293 NFkB inh
COc1ccc(/C(C)=N/N=C2/NC(=O)C(CC(=O)Nc3cc(Cl)ccc3Cl)S2)cc1 (centres undefined) | . | . | -10 | .
CC12C(=O)C(C)(C(c3ccccc3)=C1c1ccccc1)C1C(=O)N(c3ccccc3Cl)C(=O)C12 (centres undefined) | . | . | -22 | .
CCOc1ccc(N2C(=O)NC(=O)/C(=C\c3ccc(Br)o3)C2=O)cc1 | . | . | 93* | .
O=c1c2c(nc3cc(-c4ccc(Cl)cc4)[nH]n13)CCS2 | . | . | 96* | .
CC1=NN(c2ccc(C(=O)O)cc2)C(=O)/C1=C\c1ccc(-c2cccc(C(=O)O)c2)o1 | . | . | 101* | .
O=C(O)c1ccc2c(c1)C1C=CCC1C(c1ccc([N+](=O)[O-])cc1)N2 (centres undefined) | . | . | 102* | .
Cc1ccccc1/C=N/N1CCN(Cc2ccc(Cl)cc2)CC1 | . | . | 105* | .
CCOC(=O)C(CCOCCOc1c(C)cc(Cl)cc1C)C(=O)OCC | . | . | 0 | .
Cc1ccc(-n2nc3cc(C)c(NC(=O)Cc4ccccc4)cc3n2)cc1 | . | . | 63* | .
Cc1cc(-c2ccccc2)nc2cc(C(=O)Nc3ccc(Cl)cc3)nn12 | . | . | 8 | .
C=CCOc1ccc2c(C)cc(=O)oc2c1C | . | . | 4 | .
CN1CCCC1=NC(=S)CN1CCCC1=S | . | . | 97* | .
CN(Cc1cccs1)S(=O)(=O)c1cccs1 | 0 | -2 | 2 | 8
O=C1OC(c2ccc(-c3ccccc3)cc2)c2ccccc21 (centres undefined) | . | . | 105* | .
O=C(O)c1cccc2c1NC(c1ccc([N+](=O)[O-])cc1)C1CC=CC21 (centres undefined) | . | . | 103* | .
CC(C)c1cc(Nc2nccs2)cc(C(C)C)c1O | . | . | 84* | .
CCOC(=O)c1c(NC(=O)c2ccco2)sc2c1CCC(CC)C2 (centres undefined) | . | . | 10 | .
O=C(c1ccc(N2CCN(C(=O)c3ccccc3F)CC2)cc1)c1cccc(F)c1 | . | . | 3 | .
CN(c1ccc(C(=O)Nc2nccs2)cc1)S(=O)(=O)c1ccccc1 | 28* | 0 | -5 | 1
O=C(N1CCCC1)N1CCN(c2ncnc3c(-c4ccc(Cl)cc4)nsc23)CC1 | -1 | 5 | -8 | -4
CCC(C(=O)Nc1ccc(OC)cc1OC)c1ccccc1 (centres undefined) | . | . | 104* | .
CC1CC(C)(C)Nc2ccc(OC(=O)c3ccco3)cc21 (centres undefined) | 9 | -1 | -7 | 58*
O=[N+]([O-])c1cccc2c1NC(c1ccc(F)cc1)C1CC=CC21 (centres undefined) | . | . | 7 | .
O=C(Nc1ccc(NC(=O)c2ccc([N+](=O)[O-])cc2)cc1)c1ccc(Br)cc1 | . | . | 2 | .
O=C(COc1ccccc1Cl)Nc1c[nH]c(=O)[nH]c1=O | . | . | 2 | .
SMILES | JNK3 inh | MMP13 inh | HePTP inhibitor | HEK293 NFkB inh
CCOC(=O)c1c(C)[nH]c(/C=C2\C(=O)C=Cc3ccccc32)c1O | . | . | 11 | .
O=c1c2ccccc2nc(-c2ccco2)n1CCCn1ccnc1 | 18* | 2 | 1 | 3
Cc1ccc(-n2nc3ccc(NC(=O)c4ccc([N+](=O)[O-])cc4Cl)cc3n2)cc1 | . | . | 3 | .
Cc1ccc2cc(S(=O)(=O)N=Nc3c(O)[nH]c4ccc([N+](=O)[O-])cc34)ccc2c1 | . | . | -10 | .
CCC1=NN2C(=N)/C(=C/c3ccc(-c4cccc([N+](=O)[O-])c4)o3)C(=O)N=C2S1 | . | . | 0 | .
O=c1c2c3c(sc2n2cnnc2n1C1CCCCC1)CCC3 | 7 | 20* | 4 | .
CCCN1C=CC(=C2C(=O)c3ccccc3C2=O)C=C1 | 56* | -6 | 6 | 86*
O=C1c2cccc3cccc(c23)C(=O)N1/N=C/c1ccc(Br)cc1 | . | . | -1 | .
CCN(CC)c1ccc2cc(-c3nc4ccccc4n3C)c(=O)oc2c1 | -10 | -62 | 12 | 40*
CC1C(C(=O)N(C=O)c2ccccc2F)C2C=CC1C21CC1 (centres undefined) | . | . | 4 | .
COCCCNS(=O)(=O)c1ccc(OC)cc1 | . | . | 98* | .
O=C1NC(=Nc2ccc(O)cc2)S/C1=C\c1ccc([N+](=O)[O-])cc1 | . | . | 93* | .
Cc1c(NC(=O)/C=C/c2ccc(Cl)cc2)cccc1-c1nc2ncccc2o1 | . | . | 8 | .
CC1CCc2nc(N)c(C#N)c(-c3cccnc3)c2C1 (centres undefined) | . | . | 1 | .
O=[N+]([O-])c1cccc(S(=O)(=O)NCc2ccc(F)cc2)c1 | . | . | -1 | .
O=C(N/N=C/C(Br)=C/c1ccccc1)c1cc(-c2ccco2)[nH]n1 | . | . | 102* | .
O=C(O)c1ccc(CN2CCOCC2)cc1 | . | . | -8 | .
O=C(O)CN1C(=O)/C(=N/N2C(=O)CSC2=S)c2ccccc21 | . | . | 63* | .
Nc1ccc(-n2c(N)c(C(=O)NCc3ccc4c(c3)OCO4)c3nc4ccccc4nc32)cc1 | 21* | -4 | 2 | 12
COc1c(Br)cc(Br)cc1/C=N/NC(=O)COc1ccccc1[N+](=O)[O-] | . | . | 12 | .
CCN(CC)c1ccc2cc(-c3nc4ccccc4[nH]3)c(=O)oc2c1 | 1 | 4 | 2 | 3
CCCCCCC(=O)Nc1nnc(CCC)s1 | . | . | 9 | .
COc1ccc(OC)c(C2C(C(=O)/C=C/c3ccccc3)=C(O)C(=O)N2CCCCCC(=O)O)c1 (centres undefined) | . | . | 78* | .
CCOC(=O)c1ccc(Cn2cnc3ccccc3c2=O)cc1 | 39* | 3 | 5 | -4
CCOc1ccc(NC(=O)CN2C(=O)C3CCCN3C2=O)cc1 (centres undefined) | 17* | -8 | 14 | 12
SMILES | JNK3 inh | MMP13 inh | HePTP inhibitor | HEK293 NFkB inh
CC1=CC(=C2C(=O)c3ccccc3C2=O)C=C(C)O1 | 10 | -8 | 7 | -3
O=C(N=Nc1c(O)[nH]c2ccc([N+](=O)[O-])cc12)c1ccc2c(c1)OCO2 | . | . | 102* | .
N#Cc1c(-c2ccco2)nc(SCc2ccc(F)cc2)[nH]c1=O | 33* | -1 | 4 | 4
Cc1ccc(-n2cnc3c(sc4nccc(N(C)C)c43)c2=O)cc1 | 0 | -8 | 12 | 6
O=C(COc1ccccc1Cl)NNC(=O)c1cccnc1 | . | . | -12 | .
Cc1c(-c2ccc(Cl)cc2Cl)nc2ccccc2c1C(=O)NCc1ccc2c(c1)OCO2 | . | . | 103* | .
CCOC(=O)c1c2n(c3ccc(O)cc13)CCC2 | . | 1 | . | 26
COc1ccc(C(=O)Nc2cc(OC)cc(OC)c2)cc1 | . | . | 5 | .
Oc1[nH]c2ccccc2c1C=Nc1ccc2c(c1)OCCO2 | 35* | -2 | 7 | -77
CN(C)/C=C/C=C/C(=O)c1ccc(/C=C/C=C/N(C)C)o1 | . | . | 103* | .
Cc1cc(NC(=O)CSc2cn(CCNC(=O)c3ccccc3)c3ccccc23)no1 | 4 | 2 | -4 | 8
Fc1ccc2nc3[nH]c4ccccc4c3nc2c1 | 37* | -5 | 4 | -27
O=C(c1ccc2c(c1)OCO2)N1CCN(c2ccccc2)CC1 | 3 | -2 | 6 | 9
O=C(O)c1ccc2c(c1)C(=O)N(c1ccc(-c3nc4cc(N5C(=O)c6ccc(C(=O)O)cc6C5=O)ccc4[nH]3)cc1)C2=O | . | . | 101* | .
COc1cc(NC(=O)c2ccc(C)c([N+](=O)[O-])c2)ccc1NC(=O)c1ccco1 | . | . | 5 | .
N=C1S/C(=C\c2ccc(-c3cccc(C(=O)O)c3)o2)C(=O)N1c1ccc2c(c1)OCO2 | . | . | 103* | .
Cc1ccc(-c2nc3cc(Cl)ccc3o2)cc1NC(=O)C(C)C | . | . | -2 | .

Screens: PubChem BioAssay, several laboratories
